ChEMBL document CHEMBL2016524, “Synthesis and in vitro anticancer and antitubercular activity of diarylpyrazole ligated dihydropyrimidines possessing lipophilic carbamoyl group” (2012)
Values after ≈ are worked out from the molar mass of the structure shown.

Key:
Assay type in all cases: functional
MCF7 [1] = test: Growth inhibition of human MCF7 cells at 10 uM after 24 hrs by SRB assay; settings: MCF7, 24 h, read-out: GI
How it was run: (§1)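 Human breast cancer MCF-7 cells were exposed to each compound at four doses (1 × 10^-7, 10^-6, 10^-5 and 10^-4 M) and growth was read by sulforhodamine B assay. Values are % control growth, with negative numbers meaning cell kill. GI50 is the concentration giving 50% inhibition of cell growth. Positive controls were included, and each experiment was done three times.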

MCF7 [2] = test: Growth inhibition of human MCF7 cells at 100 uM after 24 hrs by SRB assay; settings: MCF7, 24 h, read-out: GI; how it was run: as §1
MCF7 [3] = test: Growth inhibition of human MCF7 cells after 24 hrs by SRB assay; settings: MCF7, 24 h; how it was run: as §1
[4] = system: Mycobacterium tuberculosis; test: Antitubercular activity against Mycobacterium tuberculosis H37Rv after 5 days by microplate Alamar blue assay; settings: 120 h
How it was run: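 MIC read by resazurin (Alamar Blue) microplate assay after 5 days of incubation at 37 °C. Run in duplicate each time, repeated twice, and MIC confirmed in a BacT/ALERT MP mycobacterial detection system.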

MCF7 [5] = test: Growth inhibition of human MCF7 cells at 0.1 uM after 24 hrs by SRB assay; settings: MCF7, 24 h, read-out: GI; how it was run: as §1
MCF7 [6] = test: Growth inhibition of human MCF7 cells at 1 uM after 24 hrs by SRB assay; settings: MCF7, 24 h, read-out: GI; how it was run: as §1

CC1=C(C(=O)Nc2ccc(C)cc2)C(c2cn(-c3ccccc3)nc2-c2ccccc2)NC(=S)N1 (stereo unspecified)
inhibition of growth at 10 µM (MCF7 [1]): 19.7%
inhibition of growth at 100 µM (MCF7 [2]): 84.3%
GI50 (MCF7 [3]): 56.1 µM
MIC [4]: 16 µg/mL (≈ 33.4 µM)

CC1=C(C(=O)Nc2ccccc2Cl)C(c2cn(-c3ccccc3)nc2-c2ccccc2)NC(=S)N1 (stereo unspecified)
inhibition of growth at 10 µM (MCF7 [1]): 16.5%
inhibition of growth at 100 µM (MCF7 [2]): 68.5%
GI50 (MCF7 [3]): 68.8 µM
MIC [4]: 16 µg/mL (≈ 32 µM)

CC1=C(C(=O)Nc2ccccc2)C(c2cn(-c3ccccc3)nc2-c2ccccc2)NC(=S)N1 (stereo unspecified)
inhibition of growth at 10 µM (MCF7 [1]): < 10%
inhibition of growth at 100 µM (MCF7 [2]): 57.4%
GI50 (MCF7 [3]): 88.2 µM
MIC [4]: 32 µg/mL (≈ 68.7 µM)

CC1=C(C(=O)Nc2ccc([N+](=O)[O-])cc2)C(c2cn(-c3ccccc3)nc2-c2ccccc2)NC(=S)N1 (stereo unspecified)
inhibition of growth at 10 µM (MCF7 [1]): 48.4%
inhibition of growth at 100 µM (MCF7 [2]): 99.3%
GI50 (MCF7 [3]): 41.4 µM
MIC [4]: 32 µg/mL (≈ 62.7 µM)

CCOC(=O)C1=C(C)NC(=O)NC1c1cn(-c2ccccc2)nc1-c1ccccc1 (stereo unspecified)
inhibition of growth at 10 µM (MCF7 [1]): < 10%
inhibition of growth at 100 µM (MCF7 [2]): 86%
GI50 (MCF7 [3]): 60.8 µM
MIC [4]: 16 µg/mL (≈ 39.8 µM)

COc1ccc(NC(=O)C2=C(C)NC(=S)NC2c2cn(-c3ccccc3)nc2-c2ccc(Cl)cc2)cc1 (stereo unspecified)
inhibition of growth at 10 µM (MCF7 [1]): < 10%
inhibition of growth at 100 µM (MCF7 [2]): 72%
GI50 (MCF7 [3]): 70 µM
MIC [4]: 16 µg/mL (≈ 30.2 µM)

COc1ccc(NC(=O)C2=C(C)NC(=O)NC2c2cn(-c3ccccc3)nc2-c2ccc(Cl)cc2)cc1 (stereo unspecified)
inhibition of growth at 10 µM (MCF7 [1]): < 10%
inhibition of growth at 100 µM (MCF7 [2]): 72.1%
GI50 (MCF7 [3]): 69.7 µM
MIC [4]: 1 µg/mL (≈ 1.95 µM)

CC1=C(C(=O)Nc2ccc(C)cc2)C(c2cn(-c3ccccc3)nc2-c2ccc(Cl)cc2)NC(=O)N1 (stereo unspecified)
inhibition of growth at 10 µM (MCF7 [1]): 13.6%
inhibition of growth at 100 µM (MCF7 [2]): 70.4%
GI50 (MCF7 [3]): 69.7 µM
MIC [4]: 32 µg/mL (≈ 64.3 µM)

CC1=C(C(=O)Nc2ccc(Cl)cc2)C(c2cn(-c3ccccc3)nc2-c2ccc(Cl)cc2)NC(=O)N1 (stereo unspecified)
inhibition of growth at 10 µM (MCF7 [1]): < 10%
inhibition of growth at 100 µM (MCF7 [2]): 88.7%
GI50 (MCF7 [3]): 56.9 µM
MIC [4]: 32 µg/mL (≈ 61.7 µM)

COc1ccc(NC(=O)C2=C(C)NC(=S)NC2c2cn(-c3ccccc3)nc2-c2ccccc2)cc1 (stereo unspecified)
inhibition of growth at 10 µM (MCF7 [1]): < 10%
inhibition of growth at 100 µM (MCF7 [2]): 63.9%
GI50 (MCF7 [3]): 77.3 µM
MIC [4]: 8 µg/mL (≈ 16.1 µM)

CC1=C(C(=O)Nc2ccc([N+](=O)[O-])cc2)C(c2cn(-c3ccccc3)nc2-c2ccccc2)NC(=O)N1 (stereo unspecified)
inhibition of growth at 10 µM (MCF7 [1]): 27.3%
inhibition of growth at 100 µM (MCF7 [2]): -17.7%
GI50 (MCF7 [3]): 35.5 µM
MIC [4]: 16 µg/mL (≈ 32.4 µM)

CC1=C(C(=O)Nc2ccccc2)C(c2cn(-c3ccccc3)nc2-c2ccc(Cl)cc2)NC(=O)N1 (stereo unspecified)
inhibition of growth at 10 µM (MCF7 [1]): 19.6%
inhibition of growth at 100 µM (MCF7 [2]): 71.7%
GI50 (MCF7 [3]): 65.5 µM
MIC [4]: 2 µg/mL (≈ 4.13 µM)

CC1=C(C(=O)Nc2ccccc2)C(c2cn(-c3ccccc3)nc2-c2ccc(Cl)cc2)NC(=S)N1 (stereo unspecified)
inhibition of growth at 10 µM (MCF7 [1]): 24.2%
inhibition of growth at 100 µM (MCF7 [2]): 74.7%
GI50 (MCF7 [3]): 61.5 µM
MIC [4]: 32 µg/mL (≈ 64 µM)

CCOC(=O)C1=C(C)NC(=S)NC1c1cn(-c2ccccc2)nc1-c1ccc(Cl)cc1 (stereo unspecified)
inhibition of growth at 10 µM (MCF7 [1]): 70.6%
inhibition of growth at 100 µM (MCF7 [2]): 99.2%
GI50 (MCF7 [3]): 33.2 µM
MIC [4]: 0.125 µg/mL (≈ 0.276 µM)
inhibition of growth at 0.1 µM (MCF7 [5]): 4.1%
inhibition of growth at 1 µM (MCF7 [6]): 12%

CCOC(=O)C1=C(C)NC(=S)NC1c1cn(-c2ccccc2)nc1-c1ccccc1 (stereo unspecified)
inhibition of growth at 10 µM (MCF7 [1]): 30.4%
inhibition of growth at 100 µM (MCF7 [2]): -12%
GI50 (MCF7 [3]): 42 µM
MIC [4]: 32 µg/mL (≈ 76.5 µM)

CC1=C(C(=O)Nc2ccccc2)C(c2cn(-c3ccccc3)nc2-c2ccccc2)NC(=O)N1 (stereo unspecified)
inhibition of growth at 10 µM (MCF7 [1]): < 10%
inhibition of growth at 100 µM (MCF7 [2]): 63.2%
GI50 (MCF7 [3]): 80.6 µM
MIC [4]: 32 µg/mL (≈ 71.2 µM)

CC1=C(C(=O)Nc2ccc(C)cc2)C(c2cn(-c3ccccc3)nc2-c2ccccc2)NC(=O)N1 (stereo unspecified)
inhibition of growth at 10 µM (MCF7 [1]): 11.9%
inhibition of growth at 100 µM (MCF7 [2]): 68.6%
GI50 (MCF7 [3]): 71.7 µM
MIC [4]: 32 µg/mL (≈ 69 µM)

CC1=C(C(=O)Nc2ccccc2Cl)C(c2cn(-c3ccccc3)nc2-c2ccccc2)NC(=O)N1 (stereo unspecified)
inhibition of growth at 10 µM (MCF7 [1]): 13.9%
inhibition of growth at 100 µM (MCF7 [2]): 72.2%
GI50 (MCF7 [3]): 66.6 µM
MIC [4]: 32 µg/mL (≈ 66.1 µM)

CCOC(=O)C1=C(C)NC(=O)NC1c1cn(-c2ccccc2)nc1-c1ccc(Cl)cc1 (stereo unspecified)
inhibition of growth at 10 µM (MCF7 [1]): 17.1%
inhibition of growth at 100 µM (MCF7 [2]): 70.3%
GI50 (MCF7 [3]): 68.8 µM
MIC [4]: 0.25 µg/mL (≈ 0.572 µM)

CC1=C(C(=O)Nc2ccc(Cl)cc2)C(c2cn(-c3ccccc3)nc2-c2ccccc2)NC(=S)N1 (stereo unspecified)
inhibition of growth at 10 µM (MCF7 [1]): 48.6%
inhibition of growth at 100 µM (MCF7 [2]): -12.8%
GI50 (MCF7 [3]): 34.7 µM
MIC [4]: 8 µg/mL (≈ 16 µM)

CC1=C(C(=O)Nc2ccc(C)cc2)C(c2cn(-c3ccccc3)nc2-c2ccc(Cl)cc2)NC(=S)N1 (stereo unspecified)
inhibition of growth at 10 µM (MCF7 [1]): 63.7%
inhibition of growth at 100 µM (MCF7 [2]): 84.9%
GI50 (MCF7 [3]): 43.5 µM
MIC [4]: 2 µg/mL (≈ 3.89 µM)
